# Measured values: article PMC3625064 (Molecular cell, 2012)
# Entries after “also recorded” stand apart in the source; their conditions may differ. No end group written: not given here.
# T1: LSD2 (Homo sapiens, UniProt Q8NB78)
# T1 sequence (Q8NB78 1-822): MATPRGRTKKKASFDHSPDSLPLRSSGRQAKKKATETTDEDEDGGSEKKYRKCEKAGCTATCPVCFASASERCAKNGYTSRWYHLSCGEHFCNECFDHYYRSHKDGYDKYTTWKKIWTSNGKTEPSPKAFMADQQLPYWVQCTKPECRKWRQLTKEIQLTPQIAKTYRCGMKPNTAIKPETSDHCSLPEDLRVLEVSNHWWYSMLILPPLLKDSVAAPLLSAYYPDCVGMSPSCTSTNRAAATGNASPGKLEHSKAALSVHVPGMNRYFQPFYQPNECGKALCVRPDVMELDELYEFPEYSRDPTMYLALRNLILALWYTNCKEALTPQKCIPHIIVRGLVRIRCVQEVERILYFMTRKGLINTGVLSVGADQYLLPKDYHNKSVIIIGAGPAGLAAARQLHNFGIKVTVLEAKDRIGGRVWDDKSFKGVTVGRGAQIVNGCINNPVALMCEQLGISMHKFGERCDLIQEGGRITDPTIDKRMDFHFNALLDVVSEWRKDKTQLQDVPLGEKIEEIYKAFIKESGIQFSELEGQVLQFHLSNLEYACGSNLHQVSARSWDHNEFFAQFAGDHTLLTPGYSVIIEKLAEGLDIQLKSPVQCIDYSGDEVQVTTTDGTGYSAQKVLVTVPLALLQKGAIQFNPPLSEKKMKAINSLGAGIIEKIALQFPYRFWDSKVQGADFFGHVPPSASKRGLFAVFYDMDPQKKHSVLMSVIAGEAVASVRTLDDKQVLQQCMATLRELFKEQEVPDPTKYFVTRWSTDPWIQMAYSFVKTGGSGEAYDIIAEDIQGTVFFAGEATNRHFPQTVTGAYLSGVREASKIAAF
# T2: LSD2 used for isothermal titration calorimetry (human, UniProt Q8NB78 1-822)
# T2 sequence (looked up): T1 sequence (Q8NB78 1-822)
# T3: recombinant hexa-His-tagged LSD2 (human, UniProt Q8NB78 1-822)
# T3 sequence (looked up): T1 sequence (Q8NB78 1-822)
# T4: LSD2 (residues 51–822), as crystallised with NPAC (human, UniProt Q8NB78 51-822)
# T4 sequence: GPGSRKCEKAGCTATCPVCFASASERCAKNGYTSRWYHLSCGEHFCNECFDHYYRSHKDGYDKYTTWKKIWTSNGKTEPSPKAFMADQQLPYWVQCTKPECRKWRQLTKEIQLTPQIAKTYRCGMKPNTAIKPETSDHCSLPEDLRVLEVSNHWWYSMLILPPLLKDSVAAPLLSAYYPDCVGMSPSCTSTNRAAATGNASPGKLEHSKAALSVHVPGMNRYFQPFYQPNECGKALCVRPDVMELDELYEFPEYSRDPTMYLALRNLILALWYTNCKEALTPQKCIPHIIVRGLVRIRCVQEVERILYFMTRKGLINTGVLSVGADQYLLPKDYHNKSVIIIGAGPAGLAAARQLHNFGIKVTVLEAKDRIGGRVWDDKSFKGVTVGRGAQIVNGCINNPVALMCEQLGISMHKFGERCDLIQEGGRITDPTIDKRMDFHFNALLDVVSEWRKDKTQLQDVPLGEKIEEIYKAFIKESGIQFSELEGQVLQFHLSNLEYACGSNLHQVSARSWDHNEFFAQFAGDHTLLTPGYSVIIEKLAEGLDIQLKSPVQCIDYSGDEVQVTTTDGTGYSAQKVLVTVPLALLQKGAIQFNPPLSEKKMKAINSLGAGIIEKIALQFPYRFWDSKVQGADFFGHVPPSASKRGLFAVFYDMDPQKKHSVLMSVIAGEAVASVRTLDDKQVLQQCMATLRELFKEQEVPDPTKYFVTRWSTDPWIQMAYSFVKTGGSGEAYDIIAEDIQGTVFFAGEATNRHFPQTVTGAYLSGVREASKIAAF
# B1: wild-type NPAC dodecapeptide (residues 214–225) (peptide, UniProt Q49A26 214-225, looked up)
# peptide: DPHFHHFLLSQT
# B2: NPAC dodecapeptide (residues 214–225) F217A (peptide, UniProt Q49A26 214-225, looked up)
# peptide: DPHAHHFLLSQT
# B3: NP.d9: deletion of amino acids 214–222 from NP.d3 (protein)
# chain: SERGSKSPLKRAQEQSPRKRGRPPKDEKDLTIPESSTVKGMMAGPMAAFKWQPTASEPVKDASQTEKPAVCYQAITKKLKICEEETGSTSIQ
# modifications: left off: GST, end not stated, kept
# B4: GST-tagged wild-type NPAC (natural protein, UniProt Q49A26 1-553, looked up)
# chain: MAAVSLRLGDLVWGKLGRYPPWPGKIVNPPKDLKKPRGKKCFFVKFFGTEDHAWIKVEQLKPYHAHKEEMIKINKGKRFQQAVDAVEEFLRRAKGKDQTSSHNSSDDKNRRNSSEERSRPNSGDEKRKLSLSEGKVKKNMGEGKKRVSSGSSERGSKSPLKRAQEQSPRKRGRPPKDEKDLTIPESSTVKGMMAGPMAAFKWQPTASEPVKDADPHFHHFLLSQTEKPAVCYQAITKKLKICEEETGSTSIQAADSTAVNGSITPTDKKIGFLGLGLMGSGIVSNLLKMGHTVTVWNRTAEKCDLFIQEGARLGRTPAEVVSTCDITFACVSDPKAAKDLVLGPSGVLQGIRPGKCYVDMSTVDADTVTELAQVIVSRGGRFLEAPVSGNQQLSNDGMLVILAAGDRGLYEDCSSCFQAMGKTSFFLGEVGNAAKMMLIVNMVQGSFMATIAEGLTLAQVTGQSQQTLLDILNQGQLASIFLDQKCQNILQGNFKPDFYLKYIQKDLRLAIALGDAVNHPTPMAAAANEVYKRAKALDQSDNDMSAVYRAYIH
# B5: GST-NP.d2 (NPAC residues 1–252) (domain or fragment, UniProt Q49A26 1-252, looked up)
# chain: MAAVSLRLGDLVWGKLGRYPPWPGKIVNPPKDLKKPRGKKCFFVKFFGTEDHAWIKVEQLKPYHAHKEEMIKINKGKRFQQAVDAVEEFLRRAKGKDQTSSHNSSDDKNRRNSSEERSRPNSGDEKRKLSLSEGKVKKNMGEGKKRVSSGSSERGSKSPLKRAQEQSPRKRGRPPKDEKDLTIPESSTVKGMMAGPMAAFKWQPTASEPVKDADPHFHHFLLSQTEKPAVCYQAITKKLKICEEETGSTSIQ
# B6: GST-NP.d4 (NPAC residues 152–553) (domain or fragment, UniProt Q49A26 152-553, looked up)
# chain: SERGSKSPLKRAQEQSPRKRGRPPKDEKDLTIPESSTVKGMMAGPMAAFKWQPTASEPVKDADPHFHHFLLSQTEKPAVCYQAITKKLKICEEETGSTSIQAADSTAVNGSITPTDKKIGFLGLGLMGSGIVSNLLKMGHTVTVWNRTAEKCDLFIQEGARLGRTPAEVVSTCDITFACVSDPKAAKDLVLGPSGVLQGIRPGKCYVDMSTVDADTVTELAQVIVSRGGRFLEAPVSGNQQLSNDGMLVILAAGDRGLYEDCSSCFQAMGKTSFFLGEVGNAAKMMLIVNMVQGSFMATIAEGLTLAQVTGQSQQTLLDILNQGQLASIFLDQKCQNILQGNFKPDFYLKYIQKDLRLAIALGDAVNHPTPMAAAANEVYKRAKALDQSDNDMSAVYRAYIH
# B7: GST-NP.d3 (NPAC residues 152–252, linker region) (domain or fragment, UniProt Q49A26 152-252, looked up)
# chain: SERGSKSPLKRAQEQSPRKRGRPPKDEKDLTIPESSTVKGMMAGPMAAFKWQPTASEPVKDADPHFHHFLLSQTEKPAVCYQAITKKLKICEEETGSTSIQ
# B8: NP.d3: truncation protein containing the linker region, residues 152–252; GST-tagged (protein)
# chain: B7 chain
# modifications: left off: GST, end not stated, kept
# B9: GST-NP.d8 (NPAC residues 188–252) (domain or fragment, UniProt Q49A26 188-252, looked up)
# chain: TVKGMMAGPMAAFKWQPTASEPVKDADPHFHHFLLSQTEKPAVCYQAITKKLKICEEETGSTSIQ
# B10: NP.d8: residues 188–252 (protein)
# chain: B9 chain
# modifications: left off: GST, end not stated, kept
# B11: NPAC linker region (amino acids 152–268), as crystallised with LSD2 (domain or fragment, UniProt Q49A26 152-268, looked up)
# chain: SERGSKSPLKRAQEQSPRKRGRPPKDEKDLTIPESSTVKGMMAGPMAAFKWQPTASEPVKDADPHFHHFLLSQTEKPAVCYQAITKKLKICEEETGSTSIQAADSTAVNGSITPTDK
# B12: NP.d6: deletion of the linker region (residues 152–252); GST-tagged (protein)
# chain: MAAVSLRLGDLVWGKLGRYPPWPGKIVNPPKDLKKPRGKKCFFVKFFGTEDHAWIKVEQLKPYHAHKEEMIKINKGKRFQQAVDAVEEFLRRAKGKDQTSSHNSSDDKNRRNSSEERSRPNSGDEKRKLSLSEGKVKKNMGEGKKRVSSGSAADSTAVNGSITPTDKKIGFLGLGLMGSGIVSNLLKMGHTVTVWNRTAEKCDLFIQEGARLGRTPAEVVSTCDITFACVSDPKAAKDLVLGPSGVLQGIRPGKCYVDMSTVDADTVTELAQVIVSRGGRFLEAPVSGNQQLSNDGMLVILAAGDRGLYEDCSSCFQAMGKTSFFLGEVGNAAKMMLIVNMVQGSFMATIAEGLTLAQVTGQSQQTLLDILNQGQLASIFLDQKCQNILQGNFKPDFYLKYIQKDLRLAIALGDAVNHPTPMAAAANEVYKRAKALDQSDNDMSAVYRAYIH
# modifications: left off: GST, end not stated, kept
# Tests used:
# LSD2 [1] = target: T1, LSD2; assay: H3K4me2 peptide; assay type: biochemical; details: 50 μM H3K4me2 peptide (1–21), 50 mM Tris-HCl pH 8.5, 50 mM KCl, 5 mM MgCl2, 5% glycerol, 37°C, 30 min; MALDI-TOF MS
# Method in brief: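 Purified LSD2, full-length or truncated (residues 51–822), incubated with NPAC-derived peptides or proteins and 50 μM H3K4me2 peptide (residues 1–21, >95% pure by HPLC and MS) in 50 mM Tris-HCl pH 8.5, 50 mM KCl, 5 mM MgCl2, 5% glycerol, 37°C, 30 min. Products desalted on C18 tips; MALDI-TOF MS at constant laser intensity across samples.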
# LSD2 [2] = target: T1, LSD2; assay: nucleosome demethylation assay, stimulation; assay type: biochemical; details: independent of PWWP module; discussion
# [3] = target: T2, LSD2 used for isothermal titration …; assay: ITC
# LSD2 [4] = target: T1, LSD2; assay: GST pull-down of His-LSD2; assay type: binding; details: GST pull-down of purified His-LSD2, SDS-PAGE, Coomassie blue staining
# Method in brief: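 GST and GST-tagged wild-type or mutant NPAC proteins (linker-region and binding-site mutants) were used to pull down purified His-LSD2. His-LSD2 in input and bound fractions was resolved by SDS-PAGE and stained with Coomassie blue.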
# [5] = target: T3, recombinant hexa-His-tagged LSD2; assay: pull-down
# [6] = target: T4, LSD2 (residues 51–822), as crystallised …; assay: crystal structure
molecule,measurement,setting,value
DPHAHHFLLSQT [NP.M6],cofactor activity for LSD2 with H3K4me2 peptide (residues 1–21) as substrate,LSD2 [1],"but not the F217A mutant, can stimulate LSD2-mediated demethylation of H3K4me2 peptides; also recorded: These results were further confirmed in demethylation assays using H3K4me2 peptide substrate (residues 1–21)"
DPHFHHFLLSQT [NP.WT],cofactor activity for LSD2 with H3K4me2 peptide (residues 1–21) as substrate,LSD2 [1],can stimulate LSD2-mediated demethylation of H3K4me2 peptides
same,cofactor activity stimulating LSD2 demethylation of nucleosomes and synthetic histone peptides (summary),LSD2 [2],robust cofactor activity
B1,Kd,[3],920 ± 80 nM
B2,Kd,[3],930 ± 70 nM
B3,LSD2 binding / interaction,LSD2 [4],completely abolished LSD2 binding
B4,binding result,[5],binds
B5,binding result,[5],binds
B6,binding result,[5],binds
B7,binding result,[5],binds
B8,cofactor activity for LSD2 with H3K4me2 peptide (residues 1–21) as substrate,LSD2 [1],strong cofactor activity for LSD2
same,LSD2 binding / interaction,LSD2 [4],capable of directly interacting with LSD2
same,LSD2 binding / interaction,LSD2 [4]; listed as linker region of NPAC,sufficient for LSD2 binding
B9,binding result,[5],binds
B10,LSD2 binding / interaction,LSD2 [4],sufficient for LSD2 interaction
B11,binding result,[6],binds
B12,LSD2 binding / interaction,LSD2 [4],abolished NPAC-LSD2 interaction
